In assay [1] the test system is Toxoplasma gondii. The experiment in a line: Susceptibility of Toxoplasma gondii lacZ-transfected RH strain in human foreskin fibroblasts assessed as growth at 0.1 uM to 0.01 uM after 30 hrs by colorimetric assay. The assay is classed as functional. The gist of the method: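 HFF infected with β-galactosidase-expressing RH strain and exposed to 1-hydroxy-2-alkyl-4(1H)quinolone alkyl derivatives at 0.1 and 0.01 μM. Replication quantified by colorimetric β-galactosidase assay with chlorophenol red-β-D-galactopyranoside substrate.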

The test system of assay [2] is Toxoplasma gondii. Briefly: Inhibition of Toxoplasma gondii RH replication in human foreskin fibroblasts incubated for 24 hrs with drug after 2 hrs postinfection by immunofluorescence microscopy.
Assay [3] deals with Toxoplasma gondii. The experiment in a line: Effect on Toxoplasma gondii RH growth in human foreskin fibroblasts incubated with 0.1 uM for 24 hrs assessed as recovery after 72 hrs without drug. The format is functional.
Assay [4] relates to Toxoplasma gondii. Briefly: Inhibition of Toxoplasma gondii RH replication in human foreskin fibroblasts incubated for 24 hrs with drug after 2 hrs postinfection by immunofluorescence microscopy. The format is functional, organism-based.
Assay [5] concerns Toxoplasma gondii. The experiment in a line: Inhibition of Toxoplasma gondii RH replication in human foreskin fibroblasts incubated for 24 hrs with drug after 36 hrs postinfection by immunofluorescence microscopy. The assay is classed as functional, organism-based.
For assay [6], the system named is Toxoplasma gondii. Briefly: (§1) Effect on Toxoplasma gondii RH growth in human foreskin fibroblasts incubated with 0.1 uM for 24 hrs after 6 hrs postinfection assessed as recovery after 72 hrs without drug. The format is functional.
The test system of assay [7] is Toxoplasma gondii. Briefly: Inhibition of Toxoplasma gondii lacZ-transfected RH strain in human foreskin fibroblasts assessed as beta galactosidase activity after 30 hrs by colorimetric assay. The format is functional, organism-based. The gist of the method:
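lacZ-expressing RH tachyzoites (1 × 10^4/well) infected HFF for 4 h at 37°C in 1% DMEM without phenol red, washed, then exposed in duplicate to 1, 0.1, 0.01 and 0.001 μM with 100 μM chlorophenol red-β-D-galactopyranoside (final) at 37°C. Absorbance at 570 and 630 nm read at 30 h postinfection.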

Assay [8] relates to Toxoplasma gondii. The experiment in a line: Inhibition of invasion of Toxoplasma gondii RH in human foreskin fibroblasts assessed as decreased infection rate pretreated with 1 to 1000 nM after 2 hrs before infection. The assay is classed as functional, organism-based. The gist of the method: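 Extracellular tachyzoites pretreated 2 h with 1 to 1,000 nM before infecting HFF; infection rate compared with untreated parasites.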

For assay [9], the system named is Plasmodium falciparum. Briefly: Inhibition of Plasmodium falciparum trophozoite replication after 36 hrs by fluorometric assay. The format is functional, organism-based. Put shortly:
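FCBR young trophozoites (2% initial parasitemia) in RPMI 1640 with 10% human plasma and group A erythrocytes, gassed 90% N2/5% O2/5% CO2, exposed 36 h to 1 μM-1 nM. Erythrocytes lysed with saponin, pellets solubilized in guanidium-HCl/sodium acetate, stained with Hoechst 33258, read at 340/460 nm in triplicate. 2 μM chloroquine defined background.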

For assay [10], the system named is Toxoplasma gondii. The experiment in a line: Effect on Toxoplasma gondii RH growth in human foreskin fibroblasts incubated with 1 uM for 24 hrs assessed as recovery after 72 hrs without drug. The format is functional.
For assay [11], the system named is Toxoplasma gondii. The description is as §1. The assay is classed as functional. The source holds these as a separate data set.
Assay [12] deals with HFF. The experiment in a line: Inhibitory effect on metabolic activity of HFF cells upto 10 uM by Alamar Blue assay. As to conditions: Homo sapiens. The format is functional, cell-based. On the technique in general: The colour change of resazurin is a common sign of viable cells or microbes.
Assay [13] deals with Plasmodium falciparum. Briefly: Reduced parasitaemia in Plasmodium falciparum FCBR ring stage parasites. The assay is classed as functional, organism-based. Put shortly:
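Sorbitol-synchronized FCBR ring-stage cultures (initial parasitemia 3.2%) in T25 flasks, exposed 48 h to 1 μM, 100 nM, 10 nM and 1 nM. Parasitemia counted on Giemsa-stained blood smears relative to DMSO control.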

Active and inactive are the calls of the source. No cut-off for these calls is given here.

For `CCCCCCc1cc(=O)c2ccccc2n1O`, the Activity in assay [1] turned out to be 16.3%.

For `CCCCCc1cc(=O)c2ccccc2n1O`, in assay [1], the Activity is listed as 98.2%.

For `CCCCCCCCCCCCCCc1cc(=O)c2ccccc2n1O`, the Activity in assay [1] was 37.9%.

With `CCCCCCCCc1cc(=O)c2ccccc2n1O`, the Activity in assay [1] was determined as 14.8%.

Molecule `O=C1C(O)=C([C@H]2CC[C@H](c3ccc(Cl)cc3)CC2)C(=O)c2ccccc21` [ATOVAQUONE] came in with an IC50 in [2] of 9 nM.

Consider `CCCCCCCCCCCCc1cc(=O)c2ccccc2n1O`, for which the Activity in [1] was 42.6%; in assay [3], 49.3%; in assay [6] it was 65.8%; in [10], 2.9%; in assay [11] it was 65.8%. The IC50 in assay [4] was found to be 2.4 nM; in [5], 4 nM; in [7], 3.7 nM; in assay [9] it was 14 nM; in assay [13] it was 54.7 nM. In addition, the result in assay [8] and in [12] was inactive.

The IC50 is the concentration that inhibits the measured activity by half.

The values above are taken from ChEMBL document CHEMBL1147098, “Growth inhibition of Toxoplasma gondii and Plasmodium falciparum by nanomolar concentrations of 1-hydroxy-2-dodecyl-4(1H)quinolone, a high-affinity inhibitor of alternative (type II) NADH dehydrogenases” (Antimicrob Agents Chemother, 2007).
